Consider four compounds from ChEMBL document CHEMBL1142735, “Discovery of a new series of centrally active tricyclic isoxazoles combining serotonin (5-HT) reuptake inhibition with alpha2-adrenoceptor blocking activity” (J Med Chem, 2005).

In one assay the target is D(3) dopamine receptor (Homo sapiens, UniProt P35462). The assay is described as follows: Inhibition of [125I]-iodosulpiride binding to Dopamine receptor D3. An outline of the steps:
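Radioligand competition using membranes from a cell line transfected with human D3 receptor, incubated under optimized conditions. Bound ligand read by scintillation proximity assay rather than filtration. Ki by Cheng-Prusoff.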

Assay [1] relates to Rattus norvegicus. The assay is described as follows: Effective dose for PCA-induced 5-HT depletion was determined by oral administration. It is filed as functional. An outline of the steps:
(§1)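 Male Wiga Wistar rats (200 g, n=6 per condition) dosed sc or po (10 mL/kg). At 4 h, frontal cortex removed and extracted with perchloric acid/metabisulfite; 5-HT measured by HPLC-electrochemical detection against a standard curve with dihydroxybenzylamine internal standard. Effect scaled between pCA+vehicle and vehicle+vehicle controls; ED50 from sigmoidal fit.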

For assay [2], the target named is Norepinephrine transporter (Rattus norvegicus, UniProt Q9WTR4). As to the kind of experiment: Inhibition of [3H]-nisoxetine binding to Norepinephrine transporter from rat cortex. The gist of the method: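 Radioligand competition on rat cortex membranes, incubated under optimized conditions. Stopped by rapid filtration. Ki by Cheng-Prusoff.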
Chain of Norepinephrine transporter (Q9WTR4 whole entry): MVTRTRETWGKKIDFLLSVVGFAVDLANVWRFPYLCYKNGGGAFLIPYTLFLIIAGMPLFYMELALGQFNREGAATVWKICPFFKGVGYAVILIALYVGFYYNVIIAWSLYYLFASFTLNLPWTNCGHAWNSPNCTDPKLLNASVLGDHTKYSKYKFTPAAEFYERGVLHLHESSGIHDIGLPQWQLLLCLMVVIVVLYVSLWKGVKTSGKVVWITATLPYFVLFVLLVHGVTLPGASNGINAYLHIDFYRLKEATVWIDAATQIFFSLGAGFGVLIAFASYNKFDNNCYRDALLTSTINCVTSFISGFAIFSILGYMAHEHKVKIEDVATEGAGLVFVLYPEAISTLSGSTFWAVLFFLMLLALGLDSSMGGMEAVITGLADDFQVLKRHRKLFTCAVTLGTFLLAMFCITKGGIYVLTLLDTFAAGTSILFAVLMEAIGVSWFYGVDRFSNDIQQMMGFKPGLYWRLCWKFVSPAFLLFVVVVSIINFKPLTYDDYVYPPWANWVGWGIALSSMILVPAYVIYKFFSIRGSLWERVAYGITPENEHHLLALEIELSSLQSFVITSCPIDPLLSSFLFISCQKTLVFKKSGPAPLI
Assay [3] addresses Sodium-dependent dopamine transporter (Rattus norvegicus, UniProt P23977). As to the kind of experiment: Inhibition of [3H]WIN-35428 binding to Dopamine transporter of rat striatum. In kind it is tissue-based. An outline of the steps: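 Competition binding using rat striatum membranes incubated with the radioligand under optimized conditions, separated by filtration.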
In assay [4] the target is 5-hydroxytryptamine receptor 7 (Homo sapiens, UniProt P34969). The assay is described as follows: Inhibition of [3H]5-HT binding to 5-hydroxytryptamine 7 receptor. The gist of the method: (§2)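 Radioligand competition binding on membranes from cell lines carrying the human target, incubated with the labelled ligand under optimized conditions. Separation by filtration, except α1A and D3, which used scintillation proximity assay.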
Chain of 5-hydroxytryptamine receptor 7 (P34969 whole entry): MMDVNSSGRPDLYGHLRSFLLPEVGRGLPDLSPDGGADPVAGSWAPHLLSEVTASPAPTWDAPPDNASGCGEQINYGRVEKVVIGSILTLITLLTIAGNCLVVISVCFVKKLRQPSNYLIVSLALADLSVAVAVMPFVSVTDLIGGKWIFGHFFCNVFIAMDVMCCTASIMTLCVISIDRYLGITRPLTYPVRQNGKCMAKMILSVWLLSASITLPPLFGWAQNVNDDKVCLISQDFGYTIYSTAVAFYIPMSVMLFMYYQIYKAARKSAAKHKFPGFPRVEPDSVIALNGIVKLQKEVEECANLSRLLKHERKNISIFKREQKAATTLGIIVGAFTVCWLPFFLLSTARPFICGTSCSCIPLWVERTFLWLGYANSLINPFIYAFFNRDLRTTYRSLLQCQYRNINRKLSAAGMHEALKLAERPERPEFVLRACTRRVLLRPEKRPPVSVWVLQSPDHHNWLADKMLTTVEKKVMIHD

The target of another assay is T1, D(4) dopamine receptor (Homo sapiens, UniProt P21917).
T1 sequence (P21917 whole entry): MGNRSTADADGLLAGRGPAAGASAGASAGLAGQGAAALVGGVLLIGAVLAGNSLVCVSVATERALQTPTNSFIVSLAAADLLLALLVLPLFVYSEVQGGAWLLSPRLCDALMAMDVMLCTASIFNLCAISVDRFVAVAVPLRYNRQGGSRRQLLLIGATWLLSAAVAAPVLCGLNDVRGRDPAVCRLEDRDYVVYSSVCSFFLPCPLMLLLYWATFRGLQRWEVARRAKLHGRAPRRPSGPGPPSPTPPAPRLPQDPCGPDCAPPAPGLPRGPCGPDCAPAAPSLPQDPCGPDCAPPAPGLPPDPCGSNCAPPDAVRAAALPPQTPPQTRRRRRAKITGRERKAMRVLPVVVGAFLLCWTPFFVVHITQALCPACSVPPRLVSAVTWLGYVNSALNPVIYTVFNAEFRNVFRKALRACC
As to the kind of experiment: Inhibition of [3H]spiperone binding to Dopamine receptor D4. An outline of the steps:
as §2

The next assay concerns the target D(2) dopamine receptor (Homo sapiens, UniProt P14416). As to the kind of experiment: Inhibition of [3H]spiperone binding to Dopamine receptor D2. The gist of the method:
as §2

Assay [5] concerns the target T2, Adrenergic receptor alpha-1 (Homo sapiens, UniProt P35348+P25100+P35368).
T2 sequence (P35348 whole entry): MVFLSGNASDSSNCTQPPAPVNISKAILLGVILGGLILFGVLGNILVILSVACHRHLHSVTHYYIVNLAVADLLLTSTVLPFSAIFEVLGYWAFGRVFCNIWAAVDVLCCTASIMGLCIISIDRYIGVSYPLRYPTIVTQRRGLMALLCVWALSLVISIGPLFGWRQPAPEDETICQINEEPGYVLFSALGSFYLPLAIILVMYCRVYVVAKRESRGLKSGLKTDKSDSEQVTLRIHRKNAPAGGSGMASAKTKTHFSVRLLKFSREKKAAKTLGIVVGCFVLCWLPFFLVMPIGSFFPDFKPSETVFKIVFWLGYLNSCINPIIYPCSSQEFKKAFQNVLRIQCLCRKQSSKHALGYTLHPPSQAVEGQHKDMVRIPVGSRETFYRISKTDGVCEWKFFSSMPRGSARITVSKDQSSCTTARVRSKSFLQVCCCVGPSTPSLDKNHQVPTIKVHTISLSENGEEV
T2 sequence (P25100 whole entry): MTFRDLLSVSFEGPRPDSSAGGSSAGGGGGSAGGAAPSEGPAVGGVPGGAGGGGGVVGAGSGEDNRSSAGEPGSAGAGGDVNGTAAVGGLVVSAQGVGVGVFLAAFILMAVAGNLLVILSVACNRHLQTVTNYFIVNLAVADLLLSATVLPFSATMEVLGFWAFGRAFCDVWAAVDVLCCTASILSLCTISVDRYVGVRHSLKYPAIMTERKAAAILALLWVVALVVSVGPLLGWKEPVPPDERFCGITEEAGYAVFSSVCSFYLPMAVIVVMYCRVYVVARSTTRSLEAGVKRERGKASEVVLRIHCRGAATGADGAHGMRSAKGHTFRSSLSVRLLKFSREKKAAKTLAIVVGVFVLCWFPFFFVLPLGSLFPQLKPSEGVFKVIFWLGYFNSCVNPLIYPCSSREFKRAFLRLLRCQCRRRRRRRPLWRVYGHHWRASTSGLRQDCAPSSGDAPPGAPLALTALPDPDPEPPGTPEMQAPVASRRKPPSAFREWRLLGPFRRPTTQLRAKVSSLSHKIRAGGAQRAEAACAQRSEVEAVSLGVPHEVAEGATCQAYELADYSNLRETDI
T2 sequence (P35368 whole entry): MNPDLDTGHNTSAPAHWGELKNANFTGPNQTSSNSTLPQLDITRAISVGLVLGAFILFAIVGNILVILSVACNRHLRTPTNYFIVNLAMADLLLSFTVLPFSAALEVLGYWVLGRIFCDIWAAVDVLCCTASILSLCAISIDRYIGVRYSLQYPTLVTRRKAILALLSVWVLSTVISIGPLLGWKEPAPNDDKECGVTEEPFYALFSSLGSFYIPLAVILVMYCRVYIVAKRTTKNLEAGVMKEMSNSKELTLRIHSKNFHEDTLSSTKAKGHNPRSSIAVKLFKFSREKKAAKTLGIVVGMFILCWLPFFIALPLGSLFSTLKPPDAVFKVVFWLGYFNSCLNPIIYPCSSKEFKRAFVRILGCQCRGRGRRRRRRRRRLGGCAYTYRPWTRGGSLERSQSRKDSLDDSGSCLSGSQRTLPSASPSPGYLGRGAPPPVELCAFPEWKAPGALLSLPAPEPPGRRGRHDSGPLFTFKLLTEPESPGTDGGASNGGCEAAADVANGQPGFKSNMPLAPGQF
As to the kind of experiment: Inhibition of [3H]- prazosin binding to alpha-1 adrenergic receptor. In kind it is protein assay. The gist of the method: as §2

Assay [6] deals with Rattus norvegicus. The assay is described as follows: Effective dose for antagonism ofpCA-Induced excitation was determined by oral administration. It is filed as functional. The gist of the method:
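Oral pretreatment of overnight-fasted male Wistar rats (200-250 g), then medetomidine 0.10 mg/kg iv (reversal means no loss of righting) or pCA 5 mg/kg sc (excitation scored 0-3 over 15 min from 45 min after pCA; inhibition means score <2). Doses taken from a geometric series.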

The target of assay [7] is 5-hydroxytryptamine receptor 2A (Homo sapiens, UniProt P28223). The assay is described as follows: Inhibition of [125I]- R91150 binding to 5-hydroxytryptamine 2A receptor. An outline of the steps: as §2
Chain of 5-hydroxytryptamine receptor 2A (P28223 whole entry): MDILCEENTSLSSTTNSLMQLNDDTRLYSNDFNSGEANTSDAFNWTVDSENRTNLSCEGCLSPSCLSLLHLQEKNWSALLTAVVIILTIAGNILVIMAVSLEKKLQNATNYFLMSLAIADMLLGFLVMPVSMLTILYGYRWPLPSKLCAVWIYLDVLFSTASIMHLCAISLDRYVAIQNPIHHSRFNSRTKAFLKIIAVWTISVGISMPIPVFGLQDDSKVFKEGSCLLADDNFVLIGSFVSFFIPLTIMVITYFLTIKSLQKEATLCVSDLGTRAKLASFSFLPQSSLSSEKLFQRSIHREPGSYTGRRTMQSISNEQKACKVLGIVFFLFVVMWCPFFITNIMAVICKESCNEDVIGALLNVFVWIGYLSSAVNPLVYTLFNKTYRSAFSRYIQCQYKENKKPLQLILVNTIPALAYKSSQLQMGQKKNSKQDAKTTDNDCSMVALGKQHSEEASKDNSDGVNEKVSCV
For assay [8], the system named is Rattus norvegicus. As to the kind of experiment: Effective dose for PCA-induced 5-HT depletion was determined by subcutaneous administration. To be noted: sc. It is filed as functional. An outline of the steps: as §1

Chain of D(3) dopamine receptor (P35462 whole entry): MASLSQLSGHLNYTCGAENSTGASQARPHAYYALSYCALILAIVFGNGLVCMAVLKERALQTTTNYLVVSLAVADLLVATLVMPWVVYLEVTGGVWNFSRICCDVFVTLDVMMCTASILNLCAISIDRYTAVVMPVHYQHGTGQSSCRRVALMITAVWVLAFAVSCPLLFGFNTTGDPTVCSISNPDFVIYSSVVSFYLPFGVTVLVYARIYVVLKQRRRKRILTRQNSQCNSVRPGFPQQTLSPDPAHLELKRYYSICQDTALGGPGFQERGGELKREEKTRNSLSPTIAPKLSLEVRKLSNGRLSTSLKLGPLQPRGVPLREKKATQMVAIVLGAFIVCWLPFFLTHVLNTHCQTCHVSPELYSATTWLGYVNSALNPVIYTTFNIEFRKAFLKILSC
Chain of D(2) dopamine receptor (P14416 whole entry): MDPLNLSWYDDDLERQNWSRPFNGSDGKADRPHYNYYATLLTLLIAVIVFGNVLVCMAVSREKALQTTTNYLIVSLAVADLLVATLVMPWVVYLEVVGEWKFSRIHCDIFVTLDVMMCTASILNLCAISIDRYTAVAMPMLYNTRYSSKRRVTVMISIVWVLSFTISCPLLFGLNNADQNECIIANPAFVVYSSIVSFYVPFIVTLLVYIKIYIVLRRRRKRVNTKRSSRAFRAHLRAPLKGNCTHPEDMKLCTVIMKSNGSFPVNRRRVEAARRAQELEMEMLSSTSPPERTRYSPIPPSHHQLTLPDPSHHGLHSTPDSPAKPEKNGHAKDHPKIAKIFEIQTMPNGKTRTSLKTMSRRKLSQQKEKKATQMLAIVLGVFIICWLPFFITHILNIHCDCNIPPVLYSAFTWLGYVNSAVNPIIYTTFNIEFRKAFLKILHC
Chain of Sodium-dependent dopamine transporter (P23977 whole entry): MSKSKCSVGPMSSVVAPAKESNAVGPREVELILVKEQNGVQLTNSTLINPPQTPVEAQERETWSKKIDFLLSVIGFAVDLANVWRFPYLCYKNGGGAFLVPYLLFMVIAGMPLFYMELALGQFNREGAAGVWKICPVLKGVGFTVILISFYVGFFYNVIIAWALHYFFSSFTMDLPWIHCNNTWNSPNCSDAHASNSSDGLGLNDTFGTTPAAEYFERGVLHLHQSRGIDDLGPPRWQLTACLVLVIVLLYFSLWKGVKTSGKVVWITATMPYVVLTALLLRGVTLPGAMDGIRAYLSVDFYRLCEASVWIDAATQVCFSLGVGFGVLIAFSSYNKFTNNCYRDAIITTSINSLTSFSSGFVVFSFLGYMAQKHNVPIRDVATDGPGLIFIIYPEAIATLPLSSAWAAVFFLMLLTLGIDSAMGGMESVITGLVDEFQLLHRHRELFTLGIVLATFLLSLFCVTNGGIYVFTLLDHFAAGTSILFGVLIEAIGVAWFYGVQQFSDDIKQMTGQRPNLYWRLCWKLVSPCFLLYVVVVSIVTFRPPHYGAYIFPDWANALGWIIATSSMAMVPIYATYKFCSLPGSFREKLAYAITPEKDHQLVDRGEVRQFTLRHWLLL

As to `COc1cc2c(cc1OC)C1=NO[C@@H](CN3CCN(C/C=C/c4ccccc4)CC3)[C@@H]1CO2`, the Ki at D(3) dopamine receptor was 270 nM; in [2], 132 nM; in assay [3], 515 nM; in assay [4] it was above 1000 nM; at D(4) dopamine receptor it was above 1000 nM; on D(2) dopamine receptor it was 959 nM. The Ki in assay [5] and in assay [7] was above 1000 nM in each case. In addition, the ED50 with Rattus norvegicus [1] was found to be 1.1 mg/kg; in the assay with Rattus norvegicus [6], 5 mg/kg; in the assay with Rattus norvegicus [8] it was 0.17 mg/kg.
With `COc1cc2c(cc1OC)C1=NO[C@@H](CN3CCN(C/C=C(\C)c4ccccc4)CC3)[C@@H]1CO2`, the Ki is 611 nM on D(3) dopamine receptor; 220 nM in [2]; 368 nM in assay [3]; above 1000 nM in assay [4]; above 1000 nM at D(4) dopamine receptor; above 1000 nM on D(2) dopamine receptor. The Ki in assay [5] and in assay [7] was above 1000 nM each time. For the same compound, the ED50 in the assay with Rattus norvegicus [1] is 3.5 mg/kg; in the assay on Rattus norvegicus [6], at least 2.5 mg/kg; with Rattus norvegicus [8], 0.24 mg/kg.
As for `COc1cc2c(cc1OC)C1=NO[C@@H](CN3CCN(C/C(C)=C/c4ccccc4)CC3)[C@@H]1CO2`, the Ki on D(3) dopamine receptor was 433 nM; in assay [2] it was 177 nM; in [3], above 1000 nM; in assay [4], above 1000 nM; at D(4) dopamine receptor, above 1000 nM; at D(2) dopamine receptor, 230 nM. The results for the Ki in [5] and in assay [7] were 380 nM and above 1000 nM, respectively. Besides, the ED50 with Rattus norvegicus [1] came to 3.8 mg/kg; in the assay with Rattus norvegicus [8], 0.33 mg/kg.
Turning to `COc1cc2c(cc1OC)C1=NO[C@@H](CN3CCN(Cc4ccc5ccccc5c4)CC3)[C@@H]1CO2`, the Ki was 107 nM at D(3) dopamine receptor; 33 nM in assay [2]; 246 nM in [3]; above 1000 nM in assay [4]; above 1000 nM on D(4) dopamine receptor; above 1000 nM at D(2) dopamine receptor. Also, the Ki in assay [5] and in [7] was above 1000 nM throughout. The ED50 was determined as 2.6 mg/kg with Rattus norvegicus [1], 5 mg/kg in the assay on Rattus norvegicus [6] and 0.25 mg/kg in the assay on Rattus norvegicus [8].
